Data taken from ChEMBL document CHEMBL1153749, “Flavonoids from the heartwood of the Thai medicinal plant Dalbergia parviflora and their effects on estrogenic-responsive human breast cancer cells” (2009).

Key:
Type in all cases: functional
MCF7 [1] = assay: Estrogenic activity in human MCF7 cells assessed as drug level causing stimulation of cell proliferation equivalent to 100 pM estradiol after 96 hrs by alamar blue assay
Summary of the method: (§1)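 Cells seeded at 10^4 per well in phenol red-free RPMI with 5% DCC-treated FBS. Compounds added in DMSO (vehicle control 1% DMSO) for 96 h at 37 °C, 5% CO2, with serial estradiol dilutions run alongside. Alamar Blue for 3 h, fluorescence ex 530/em 590 nm. Estradiol-equivalent concentration fitted by linear regression from at least five concentrations in quadruplicate.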

T47D [2] = assay: Estrogenic activity in human T47D cells assessed as drug level causing stimulation of cell proliferation equivalent to 10 pM estradiol after 96 hrs by alamar blue assay; summary of the method: as §1
T47D [3] = assay: Estrogenic activity in luciferase transfected human T47D cells assessed as drug level causing stimulation of cell proliferation equivalent to 100 pM estradiol by luciferase reporter gene assay
Summary of the method: (§2)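 Reporter assay in MCF-7 or T47D cells transiently transfected with luciferase. Compounds tested from 0.01 to 10 µM. Luciferase induction is expressed as the compound concentration equivalent to the 10 or 100 pM estradiol response. Values come from linear regression over at least five concentrations in quadruplicate.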

MCF7 [4] = assay: Estrogenic activity in luciferase transfected human MCF7 cells assessed as drug level causing stimulation of cell proliferation equivalent to 10 pM estradiol by luciferase reporter gene assay; summary of the method: as §2
MCF7 [5] = assay: Estrogenic activity in human MCF7 cells assessed as drug level causing stimulation of cell proliferation equivalent to 10 pM estradiol after 96 hrs by alamar blue assay; summary of the method: as §1
T47D [6] = assay: Estrogenic activity in human T47D cells assessed as drug level causing stimulation of cell proliferation equivalent to 100 pM estradiol after 96 hrs by alamar blue assay; summary of the method: as §1
MCF7 [7] = assay: Estrogenic activity in luciferase transfected human MCF7 cells assessed as drug level causing stimulation of cell proliferation equivalent to 100 pM estradiol by luciferase reporter gene assay; summary of the method: as §2
T47D [8] = assay: Estrogenic activity in luciferase transfected human T47D cells assessed as drug level causing stimulation of cell proliferation equivalent to 10 pM estradiol by luciferase reporter gene assay; summary of the method: as §2

Row | Structure (SMILES) | Activity (MCF7 [1]) [µM] | Activity (T47D [2]) [µM] | Activity (T47D [3]) [µM] | Activity (MCF7 [4]) [µM] | Activity (MCF7 [5]) [µM] | Activity (T47D [6]) [µM] | Activity (MCF7 [7]) [µM] | Activity (T47D [8]) [µM]
1 | COc1ccc(-c2coc3cc(O)ccc3c2=O)c(OC)c1 [2'-METHOXYFORMONETIN] | 5.2 | 0.01 | 6.2 | >100 | 0.3 | 1.7 | >100 | 1.8
2 | COc1ccc(-c2coc3cc(O)cc(O)c3c2=O)cc1 [BIOCHANIN] | 3.8 | 0.3 | 0.01 | >100 | 0.3 | 0.5 | >100 | 0.01
3 | COC1=CC(=O)C(c2coc3cc(O)ccc3c2=O)=CC1=O [BOWDICHIONE] | 1.4 | >100 | >100 | 0.7 | 0.01 | >100 | 0.9 | >100
4 | COc1ccc(-c2coc3cc(O)ccc3c2=O)cc1O [CALYCOSIN] | >100 | 4.1 | >100 | 0.6 | >100 | >100 | 4.7 | 8.8
5 | COc1cc([C@H]2Oc3cc(O)ccc3C(=O)[C@@H]2O)ccc1O [ERYCIBENIN D] | >100 | 5.7 | >100 | >100 | >100 | >100 | >100 | 0.3
6 | COc1ccc(-c2coc3cc(O)ccc3c2=O)cc1 [FORMONONETIN] | >100 | 0.03 | 0.01 | 0.01 | >100 | >100 | 0.01 | 0.01
7 | O=c1c(-c2ccc(O)cc2)coc2cc(O)cc(O)c12 [GENISTEIN] | 0.11 | 0.01 | 0.6 | 0.01 | 0.01 | 0.08 | 0.01 | 0.01
8 | COc1c(C/C=C/c2ccccc2)ccc(O)c1O [HYDROXYOBUSTYRENE] | >100 | 5.1 | >100 | >100 | >100 | >100 | >100 | >100
9 | COc1ccc([C@@]2(O)COc3cc(O)ccc3C2=O)c(O)c1O [ISODARPARVINOL B] | >100 | >100 | >100 | 1.2 | >100 | >100 | 3.4 | >100
10 | O=C(/C=C/c1ccc(O)cc1)c1ccc(O)cc1O [ISOLIQUIRITIGENIN] | 4 | 1 | >100 | 0.01 | 1.1 | >100 | >100 | >100
11 | COc1cc(O)c(-c2coc3cc(O)ccc3c2=O)cc1O [KHRINONE A] | >100 | >100 | 8.4 | >100 | >100 | >100 | >100 | 5.6
12 | COc1cc(O)c(-c2coc3cc(O)cc(O)c3c2=O)cc1O [KHRINONE B] | >100 | >100 | >100 | >100 | >100 | >100 | >100 | >100
13 | COc1ccc(-c2coc3cc(O)cc(O)c3c2=O)c(OC)c1O [KHRINONE C] | 93.3 | 0.2 | 2 | >100 | 4.5 | 8.6 | >100 | 0.2
14 | COc1cc2c(cc1-c1coc3cc(O)cc(O)c3c1=O)OCO2 [KHRINONE D] | 4.2 | 0.01 | >100 | 0.01 | 1.8 | >100 | 0.6 | 5.3
